ChEMBL document CHEMBL1671714, “High-level azithromycin resistance occurs in Neisseria gonorrhoeae as a result of a single point mutation in the 23S rRNA genes” (2010)
≈ marks a conversion by molar mass, not a printed value. Calls of active or inactive are those of the source. The calls are words filed in the database; no cut-off is given here.

Key:
[1] = system: Neisseria gonorrhoeae; assay: Antimicrobial activity against Neisseria gonorrhoeae harboring A2059G mutation in 23S rRNA domain V allele 4 by Etest; format: functional
Outline: (§1)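 Isolates were revived from −80°C cryopreservative stocks by 18 to 20 h of growth on GC agar base with 1% IsoVitaleX at 36°C under 5% CO2, then subcultured. Erythromycin and azithromycin MICs were read by Etest.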

[2] = system: Neisseria gonorrhoeae; assay: Antimicrobial activity against Neisseria gonorrhoeae harboring A2059G mutation in 23S rRNA V domain allele 1, allele 2 and allele 4 by Etest; format: functional; outline: as §1
[3] = system: Neisseria gonorrhoeae; assay: Antimicrobial activity against Neisseria gonorrhoeae C2611T mutation in 23S rRNA domain V allele 3 by Etest; format: functional; outline: as §1
[4] = system: Neisseria gonorrhoeae; assay: Antimicrobial activity against Neisseria gonorrhoeae isolate 136 NG-MAST sequence type 1704 harboring A2059G mutation in 23S rRNA V domain allele 1, allele 2, allele 3 and allele 4 selected after 0.5 to 8 mg/L of erythromycin by Etest; format: functional
Outline: (§2)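 Single-colony expansions of the parent isolate (~1 × 10^8 CFU by viable count) were spread on GC agar with 1% IsoVitaleX containing erythromycin in 2-fold steps from 0.5 to 8.0 mg/liter, and incubated 24 h at 36°C under 5% CO2. Growth on the highest-concentration plate was subcultured, confirmed as gonococcus (Gram stain, oxidase, Phadebact GC), and azithromycin and erythromycin MICs were read by Etest. Passages were run in duplicate.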

[5] = system: Neisseria gonorrhoeae; assay: Antimicrobial activity against Neisseria gonorrhoeae isolate 254921 NG-MAST sequence type 649 by Etest; format: functional; outline: as §1
[6] = system: Neisseria gonorrhoeae; assay: Antimicrobial activity against Neisseria gonorrhoeae isolate 254921 NG-MAST sequence type 649 selected after 2 to 8 mg/L of compound by Etest; format: functional
[7] = system: Neisseria gonorrhoeae; assay: Antimicrobial activity against Neisseria gonorrhoeae harboring A2059G mutation in 23S rRNA V domain allele 1, allele 3 and allele 4 by Etest; format: functional; outline: as §1
[8] = system: Neisseria gonorrhoeae; assay: Antimicrobial activity against Neisseria gonorrhoeae harboring A2059G mutation in 23S rRNA V domain allele 1, allele 2, allele 3 and allele 4 by Etest; format: functional; outline: as §1
[9] = system: Neisseria gonorrhoeae; assay: Antimicrobial activity against Neisseria gonorrhoeae isolate 352521 NG-MAST sequence type 1443 harboring A2059G mutation in 23S rRNA V domain allele 1, allele 2, allele 3 and allele 4 selected after 0.5 to 8 mg/L of erythromycin by Etest; format: functional; outline: as §2
[10] = system: Neisseria gonorrhoeae; assay: microbe, parasite or virus in culture; conditions: isolate 352521
[11] = system: Neisseria gonorrhoeae; assay: microbe, parasite or virus in culture
[12] = system: Neisseria gonorrhoeae; assay: Antimicrobial activity against Neisseria gonorrhoeae expressing wild type 23S rRNA by Etest; format: functional; outline: as §1
[13] = system: Neisseria gonorrhoeae; assay: Antimicrobial activity against Neisseria gonorrhoeae isolate 252611 NG-MAST sequence type 470 harboring A2059G mutation in 23S rRNA V domain allele 2 by Etest; format: functional; outline: as §1
[14] = system: Neisseria gonorrhoeae; assay: Antimicrobial activity against Neisseria gonorrhoeae harboring A2059G mutation in 23S rRNA domain V allele 2 by Etest; format: functional; outline: as §1
[15] = system: Neisseria gonorrhoeae; assay: microbe, parasite or virus in culture; remark: listed apart in the source
[16] = system: Neisseria gonorrhoeae; assay: microbe, parasite or virus in culture; conditions: isolate 136
[17] = system: Neisseria gonorrhoeae; assay: Antimicrobial activity against Neisseria gonorrhoeae isolate 252611 NG-MAST sequence type 470 harboring A2059G mutation in 23S rRNA V domain allele 1, allele 2, allele 3 and allele 4 selected after 0.5 to 8 mg/L of erythromycin by Etest; format: functional; outline: as §2
[18] = system: Neisseria gonorrhoeae; assay: Antimicrobial activity against Neisseria gonorrhoeae isolate 254921 NG-MAST sequence type 649 selected after 4 mg/L of erythromycin by Etest; format: functional, organism-based

| Structure (SMILES) | MIC [1] [mg/L] | MIC [2] [mg/L] | MIC [3] [mg/L] | MIC [4] [mg/L] | MIC [5] [mg/L] | MIC [6] [mg/L] | MIC [7] [mg/L] | MIC [8] [mg/L] | MIC [9] [mg/L] | MIC [10] [mg/L] | MIC [11] [mg/L] | MIC [12] [mg/L] | MIC [13] [mg/L] | MIC [14] [mg/L] | MIC [15] [mg/L] | MIC [16] [mg/L] | MIC [17] [mg/L] | Activity [18] |
| --- | --- | --- | --- | --- | --- | --- | --- | --- | --- | --- | --- | --- | --- | --- | --- | --- | --- | --- |
| CC[C@H]1OC(=O)[C@H](C)[C@@H](O[C@H]2C[C@@](C)(OC)[C@@H](O)[C@H](C)O2)[C@H](C)[C@@H](O[C@@H]2O[C@H](C)C[C@H](N(C)C)[C@H]2O)[C@](C)(O)C[C@@H](C)CN(C)[C@H](C)[C@@H](O)[C@]1(C)O [AZITHROMYCIN] | 0.06 (≈ 0.0801 µM) | ≥ 256 | 0.06 (≈ 0.0801 µM) | > 256 | 0.25 (≈ 0.334 µM) | 1.5 (≈ 2 µM) | ≥ 256 | ≥ 256 | > 256 | 0.25 (≈ 0.334 µM) | 2 (≈ 2.67 µM) | 0.06 (≈ 0.0801 µM) | 0.38 (≈ 0.507 µM) | 0.06 (≈ 0.0801 µM) | 2 (≈ 2.67 µM) | 0.25 (≈ 0.334 µM) | > 256 |  |
| CC[C@H]1OC(=O)[C@H](C)[C@@H](O[C@H]2C[C@@](C)(OC)[C@@H](O)[C@H](C)O2)[C@H](C)[C@@H](O[C@@H]2O[C@H](C)C[C@H](N(C)C)[C@H]2O)[C@](C)(O)C[C@@H](C)C(=O)[C@H](C)[C@@H](O)[C@]1(C)O [ERYTHROMYCIN] |  |  |  |  | 3 (≈ 4.09 µM) | 4 (≈ 5.45 µM) |  |  |  |  |  |  |  |  |  |  |  | Active |
